Published values of several laboratories.
Target: B2 bradykinin receptor (BDKRB2, Homo sapiens, UniProt P30411)
Sequence (P30411 1-391, as in one of the studies): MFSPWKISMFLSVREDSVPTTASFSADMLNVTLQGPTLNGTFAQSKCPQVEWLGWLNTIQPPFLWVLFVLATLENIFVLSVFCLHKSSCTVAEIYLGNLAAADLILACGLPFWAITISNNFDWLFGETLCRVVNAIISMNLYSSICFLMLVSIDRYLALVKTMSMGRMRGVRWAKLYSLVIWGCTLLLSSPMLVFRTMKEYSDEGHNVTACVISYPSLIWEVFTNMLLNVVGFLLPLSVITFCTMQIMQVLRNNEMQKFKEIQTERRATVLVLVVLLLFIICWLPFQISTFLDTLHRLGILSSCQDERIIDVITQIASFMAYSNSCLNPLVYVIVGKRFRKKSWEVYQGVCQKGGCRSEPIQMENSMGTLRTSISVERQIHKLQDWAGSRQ

The inhibition of CC(C)N1CCC[C@H]1CNC(=O)c1cn(C2CCCC2)c(=O)c2c1c1ccccc1n2C is reported as 11% (ligand displacement, radioligand; 10 µM).
CCN(CC)CCCC[C@H](NC(=O)[C@H](CC(C)C)NC(=O)[C@H](C)NC(=O)[C@H](Cc1ccccc1)NC(=O)c1ccc(C(C)(C)C)cc1)C(=O)N[C@@H](CO)C(=O)OC gave an inhibition of -7% (ligand displacement, radioligand; 10 µM).
CN(CCN1CCC(OC(=O)Nc2ccccc2-c2ccccc2)CC1)C(=O)c1ccc(CN2CCC(C(N)=O)CC2)cc1 gave an inhibition of -6% (ligand displacement, radioligand; 1 µM).
The inhibition of COc1ccc(S(=O)(=O)N2CCCCC2)cc1C is reported as < 30% (ligand displacement, radioligand; 10 µM).
For c1ccc(C(NCCNC(c2ccccc2)c2ccccc2)c2ccccc2)cc1, the inhibition was 17% (cell-free assay; 10 µM).
For COCc1c(-c2cc3cc(C)cc(OC)c3s2)c2c(N)ncnn2c1CN1CCNC(=O)C1, the inhibition was 3% (ligand displacement, radioligand; 10 µM).
The inhibition of C[C@H](C(=O)N[C@H]1COc2ccccc2[C@@H]1S(C)(=O)=O)c1ccc(F)cc1 is reported as 8% (cell-free assay; 10 µM).
For O=C(Nc1cccnn1)N1CCN([C@@H]2CCOc3cc(C(F)(F)F)ccc32)CC1, the inhibition was 10% (cell-free assay; 20 µM).
